According to ChEMBL document CHEMBL4024792, “(N-Hydroxycarbonylbenylamino)quinolines as Selective Histone Deacetylase 6 Inhibitors Suppress Growth of Multiple Myeloma in Vitro and in Vivo” (J Med Chem, 2018):

Key:
U-266 = assay: Antiproliferative activity against human U266 cells after 48 hrs by SRB assay; assay type: functional; details: U-266, 48 h
Summary of the method: (§1)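 Cells were exposed to test compounds at the indicated concentrations for 48 h. They were then fixed with 10% trichloroacetic acid, stained 30 min with 0.4% SRB in 1% AcOH, and washed with 1% AcOH. Bound dye was solubilized in 10 mM Tris base and OD read at 510 nm. Lines cultured in RPMI 1640 with 20% FBS and penicillin/streptomycin, 37°C, 5% CO2.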

Histone deacetylase 8 = target: T1, Histone deacetylase 8 (Homo sapiens, UniProt Q9BY41); assay: Inhibition of recombinant human C-terminal His-tagged/N-terminal Strep2-tagged HDAC8 (1 to 377 residues) expressed in insect cells using RHK-K(Ac)-AMC as substrate after 60 mins by fluorescence assay
T1 sequence (Q9BY41 whole entry): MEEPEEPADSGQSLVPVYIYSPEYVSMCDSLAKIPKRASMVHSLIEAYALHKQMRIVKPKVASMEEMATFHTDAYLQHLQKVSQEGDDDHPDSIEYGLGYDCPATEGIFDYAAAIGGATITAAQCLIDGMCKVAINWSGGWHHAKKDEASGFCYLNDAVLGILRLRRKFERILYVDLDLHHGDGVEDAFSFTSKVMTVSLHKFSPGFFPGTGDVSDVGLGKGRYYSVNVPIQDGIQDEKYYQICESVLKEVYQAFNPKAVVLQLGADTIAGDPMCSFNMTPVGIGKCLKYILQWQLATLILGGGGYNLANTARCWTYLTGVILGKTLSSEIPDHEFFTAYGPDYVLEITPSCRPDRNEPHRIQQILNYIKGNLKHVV

NCI-H929 = assay: Antiproliferative activity against human NCI-H929 cells after 48 hrs by SRB assay; assay type: functional; details: NCI-H929, 48 h; summary of the method: as §1
[1] = target: T2, Protein deacetylase HDAC6 (Homo sapiens) (UniProt Q9UBN7); assay: Inhibition of HDAC6 in human NCI-H929 cells assessed as increase in acetylated tubulin level by immunoblot analysis relative to control; assay type: cell-based
T2 sequence (whole entry): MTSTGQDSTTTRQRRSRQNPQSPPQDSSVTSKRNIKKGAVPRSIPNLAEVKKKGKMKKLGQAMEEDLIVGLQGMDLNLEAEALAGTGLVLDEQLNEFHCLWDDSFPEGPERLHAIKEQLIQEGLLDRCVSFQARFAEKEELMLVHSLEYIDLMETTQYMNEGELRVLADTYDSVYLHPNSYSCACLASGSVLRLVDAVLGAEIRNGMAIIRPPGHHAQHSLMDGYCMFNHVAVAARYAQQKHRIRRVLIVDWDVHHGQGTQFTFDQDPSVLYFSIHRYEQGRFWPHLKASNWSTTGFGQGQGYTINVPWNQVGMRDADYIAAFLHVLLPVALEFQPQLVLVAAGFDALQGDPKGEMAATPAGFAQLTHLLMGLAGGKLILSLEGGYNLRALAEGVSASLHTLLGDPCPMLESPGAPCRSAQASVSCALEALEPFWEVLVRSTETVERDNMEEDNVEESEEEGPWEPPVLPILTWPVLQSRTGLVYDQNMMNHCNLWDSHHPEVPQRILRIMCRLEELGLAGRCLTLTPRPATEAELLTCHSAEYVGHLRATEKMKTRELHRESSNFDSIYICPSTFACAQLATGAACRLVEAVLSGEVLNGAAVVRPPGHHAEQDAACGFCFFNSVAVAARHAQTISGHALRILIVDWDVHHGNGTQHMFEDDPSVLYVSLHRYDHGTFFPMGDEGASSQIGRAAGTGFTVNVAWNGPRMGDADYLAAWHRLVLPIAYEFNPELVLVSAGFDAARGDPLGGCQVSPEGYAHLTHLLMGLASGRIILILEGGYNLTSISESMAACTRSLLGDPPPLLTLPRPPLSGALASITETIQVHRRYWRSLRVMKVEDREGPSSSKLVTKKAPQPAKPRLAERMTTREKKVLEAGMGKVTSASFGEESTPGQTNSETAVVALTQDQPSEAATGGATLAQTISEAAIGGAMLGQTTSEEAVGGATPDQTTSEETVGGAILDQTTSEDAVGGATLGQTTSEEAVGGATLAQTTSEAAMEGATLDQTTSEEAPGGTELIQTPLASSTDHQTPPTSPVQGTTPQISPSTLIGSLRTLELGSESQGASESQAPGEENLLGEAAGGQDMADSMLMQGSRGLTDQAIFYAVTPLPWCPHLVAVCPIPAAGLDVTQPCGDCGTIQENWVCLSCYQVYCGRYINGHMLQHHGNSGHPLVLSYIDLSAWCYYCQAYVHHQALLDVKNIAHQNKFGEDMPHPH
Summary of the method: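 Multiple myeloma cells harvested in Tris-HCl lysis buffer (pH 7.4) with protease and phosphatase inhibitors, then centrifuged 17,000 g for 30 min at 4 °C. Lysates immunoblotted with specific antibodies for acetylated α-tubulin. Signal detected by ECL on film.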

Histone deacetylase 11 = target: T3, Histone deacetylase 11 (Homo sapiens, UniProt Q96DB2); assay: Inhibition of recombinant human N-terminal Strep2-tagged HDAC11 (1 to 347 residues) expressed in baculovirus infected insect cells using Boc-Lys(TFA)-AMC as substrate after 60 mins by fluorescence assay
T3 sequence (Q96DB2 whole entry): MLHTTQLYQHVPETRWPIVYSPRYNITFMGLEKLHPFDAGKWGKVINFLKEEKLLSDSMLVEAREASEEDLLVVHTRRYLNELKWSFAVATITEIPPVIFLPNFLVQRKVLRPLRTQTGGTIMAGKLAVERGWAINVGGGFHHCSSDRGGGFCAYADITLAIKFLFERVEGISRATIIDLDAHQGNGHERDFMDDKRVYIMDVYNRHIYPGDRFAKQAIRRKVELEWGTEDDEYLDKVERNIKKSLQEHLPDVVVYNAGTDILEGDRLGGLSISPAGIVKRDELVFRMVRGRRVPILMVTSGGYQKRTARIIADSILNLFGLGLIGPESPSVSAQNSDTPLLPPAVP

SMILES | GI50 (U-266) [µM] | IC50 (Histone deacetylase 8) [µM] | GI50 (NCI-H929) [µM] | inhibition [1] | IC50 (Histone deacetylase 11) [µM]
O=C(NO)c1ccc(CNc2cccc3ncccc23)cc1 | 28.4 | 0.636 | 6.2 | Dose-dependent effect | 1
O=C(NO)c1ccc(CNc2cccc3cccnc23)cc1 | 40.6 | 1.19 | 9.14 | Dose-dependent effect | 0.376
